Test results: ChEMBL document CHEMBL1143122, “Novel analogs of D-e-MAPP and B13. Part 1: synthesis and evaluation as potential anticancer agents” (Bioorg Med Chem, 2008)

Legend:
[1] = system: LOX IMVI; assay: Antiproliferative activity against human LOXIMVI cells after 48 hrs; type: functional
Outline: (§1)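 NCI 60-cell screen. Cells were grown in RPMI 1640 with 5% FBS and 2 mM L-glutamine, then plated at 5,000–40,000 cells/well according to doubling time and preincubated for 24 h at 37 °C in 5% CO2. Compounds were dissolved in DMSO at 400× the top final concentration and tested at five 10-fold dilutions from 10−4 to 10−8 M for 48 h. Growth was read spectrophotometrically; GI50 is 50% net protein reduction.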

[2] = system: M14; assay: Antiproliferative activity against human M14 cells after 48 hrs; type: functional; settings: M14, 48 h; outline: as §1
[3] = system: SK-MEL-2; assay: Antiproliferative activity against human SKMEL2 cells after 48 hrs; type: functional; settings: SK-MEL-2, 48 h; outline: as §1
[4] = system: UACC-257; assay: Antiproliferative activity against human UACC257 cells after 48 hrs; type: functional; settings: UACC-257, 48 h
Outline: (§2)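 NCI 60-cell-line screen. Lines grown in RPMI 1640 with 5% fetal bovine serum and 2 mM L-glutamine, plated at 5,000–40,000 cells/well according to doubling time, left 24 h at 37 °C in 5% CO2. Drug stocks in DMSO at 400-fold the top final concentration. Five 10-fold dilutions, 10−4 to 10−8 M, incubated 48 h. Growth read spectrophotometrically as net protein; GI50 taken as 50% reduction.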

[5] = system: UACC-62; assay: Antiproliferative activity against human UACC62 cells after 48 hrs; type: functional; settings: UACC-62, 48 h; outline: as §2
[6] = system: OVCAR-3; assay: Antiproliferative activity against human OVCAR-3 cells after 48 hrs; type: functional; settings: OVCAR-3, 48 h; outline: as §1
[7] = system: SK-OV-3; assay: Antiproliferative activity against human SKOV3 cells after 48 hrs; type: functional; settings: SK-OV-3, 48 h; outline: as §1
[8] = system: A498; assay: Antiproliferative activity against human A498 cells after 48 hrs; type: functional; settings: A498, 48 h, read-out: Log TGI (converted); outline: as §1
[9] = system: CAKI-1; assay: Antiproliferative activity against human CAKI1 cells after 48 hrs; type: functional; settings: CAKI-1, 48 h; outline: as §1
[10] = system: RXF 393; assay: Antiproliferative activity against human RXF393 cells after 48 hrs; type: functional; settings: RXF 393, 48 h; outline: as §1
[11] = system: SN12C; assay: Antiproliferative activity against human SN12C cells after 48 hrs; type: functional; outline: as §1
[12] = system: TK-10; assay: Antiproliferative activity against human TK10 cells after 48 hrs; type: functional; settings: TK-10, 48 h; outline: as §2
[13] = system: PC-3; assay: Antiproliferative activity against human PC3 cells after 48 hrs; type: functional; settings: PC-3, 48 h; outline: as §1
[14] = system: DU-145; assay: Antiproliferative activity against human DU145 cells after 48 hrs; type: functional; settings: DU-145, 48 h; outline: as §1
[15] = system: MDA-MB-435; assay: Antiproliferative activity against human MDA-MB-435 cells after 48 hrs; type: functional; settings: Homo sapiens, MDA-MB-435, 48 h; outline: as §1
[16] = system: T47D; assay: Antiproliferative activity against human T47D cells after 48 hrs; type: functional; outline: as §2
[17] = system: HOP-62; assay: Antiproliferative activity against human HOP62 cells after 48 hrs; type: functional; settings: HOP-62, 48 h; outline: as §1
[18] = system: NCI-H226; assay: Antiproliferative activity against human NCI-H226 cells after 48 hrs; type: functional; settings: NCI-H226, 48 h; outline: as §1
[19] = system: NCI-H322M; assay: Antiproliferative activity against human NCI-H322M cells after 48 hrs; type: functional; outline: as §1
[20] = system: NCI-H522; assay: Antiproliferative activity against human NCI-H522 cells after 48 hrs; type: functional; settings: NCI-H522, 48 h; outline: as §1
[21] = system: HCC 2998; assay: Antiproliferative activity against human HCC2998 cells after 48 hrs; type: functional; settings: HCC 2998, 48 h; outline: as §1
[22] = system: HCT-116; assay: Antiproliferative activity against human HCT116 cells after 48 hrs; type: functional; settings: HCT-116, 48 h; outline: as §1
[23] = system: HCT-15; assay: Antiproliferative activity against human HCT15 cells after 48 hrs; type: functional; outline: as §1
[24] = system: HT-29; assay: Antiproliferative activity against human HT29 cells after 48 hrs; type: functional; settings: HT-29, 48 h; outline: as §1
[25] = system: KM12; assay: Antiproliferative activity against human KM12 cells after 48 hrs; type: functional; settings: for CC50: read-out: Log LC50 (the source's name) (converted); outline: as §1
[26] = system: SW-620; assay: Antiproliferative activity against human SW620 cells after 48 hrs; type: functional; settings: SW-620, 48 h; outline: as §2
[27] = system: SF-295; assay: Antiproliferative activity against human SF295 cells after 48 hrs; type: functional; settings: SF-295, 48 h; outline: as §1
[28] = system: SNB-19; assay: Antiproliferative activity against human SNB19 cells after 48 hrs; type: functional; settings: SNB-19, 48 h; outline: as §1
[29] = system: MCF7; assay: Antiproliferative activity against human MCF7 cells after 48 hrs; type: functional, cell-based; settings: MCF7, 48 h
[30] = system: CCRF-CEM; assay: Antiproliferative activity against human CCRF-CEM cells after 48 hrs; type: functional; outline: as §1
[31] = system: RPMI-8226; assay: Antiproliferative activity against human RPMI8226 cells after 48 hrs; type: functional; settings: RPMI-8226, 48 h; outline: as §1
[32] = system: A549; assay: Antiproliferative activity against human A549 cells after 48 hrs; type: functional; settings: A549, 48 h; outline: as §1
[33] = read-out: Log LC50 (the source's name) (converted)

Work on `CCCCCCCCCCCCCCN[C@@H](C)[C@H](O)c1ccccc1` yielded a GI50 [1] of 1.78 µM, an LC50 [1] of 5.89 µM and a TGI ([1]; read-out: Log TGI (converted)) of 3.24 µM. The GI50 [2] was 1.95 µM, the LC50 [2] was 6.31 µM and the TGI ([2]; read-out: Log TGI (converted)) was 3.55 µM. For the same compound, the GI50 [3] was 1.78 µM, the TGI ([3]; read-out: Log TGI (converted)) was 3.72 µM and the GI50 [4] was 1.86 µM. It also gave a CC50 [4, 33] of 6.76 µM, a TGI ([4]; read-out: Log TGI (converted)) of 3.55 µM and a GI50 [5] of 1.82 µM. The LC50 [5] was 6.31 µM, the TGI ([5]; read-out: Log TGI (converted)) was 3.39 µM and the GI50 [6] was 1.66 µM. The TGI ([6]; read-out: Log TGI (converted)) was 3.16 µM, the GI50 [7] was 2.34 µM and the CC50 [7, 33] was 9.77 µM. The TGI ([7]; read-out: Log TGI (converted)) was 4.79 µM, the TGI [8] was 10 µM and the GI50 [9] was 1.95 µM. It also gave a CC50 [9, 33] of 5.89 µM, a TGI ([9]; read-out: Log TGI (converted)) of 3.39 µM and a GI50 [10] of 1.66 µM. The CC50 [10, 33] was 6.03 µM, the TGI ([10]; read-out: Log TGI (converted)) was 3.16 µM and the GI50 [11] was 1.82 µM. The LC50 (50% net cell kill) [11] was 6.76 µM, the TGI ([11]; read-out: Log TGI (converted)) was 3.47 µM and the GI50 [12] was 2 µM. For the same compound, the CC50 [12, 33] was 6.17 µM, the TGI ([12]; read-out: Log TGI (converted)) was 3.47 µM and the GI50 [13] was 2.04 µM. The TGI ([13]; read-out: Log TGI (converted)) was 3.72 µM, the GI50 [14] was 1.86 µM and the CC50 [14, 33] was 6.46 µM. It also gave a TGI ([14]; read-out: Log TGI (converted)) of 3.47 µM, a GI50 [15] of 1.78 µM and an LC50 [15] of 5.75 µM. It also gave a TGI ([15]; read-out: Log TGI (converted)) of 3.24 µM, a GI50 [16] of 2.09 µM and a CC50 [16, 33] of 7.59 µM. The TGI ([16]; read-out: Log TGI (converted)) was 3.98 µM, the GI50 [17] was 1.95 µM and the CC50 [17, 33] was 6.17 µM. It also gave a TGI ([17]; read-out: Log TGI (converted)) of 3.47 µM, a GI50 [18] of 1.95 µM and a TGI ([18]; read-out: Log TGI (converted)) of 3.8 µM. The GI50 [19] was 2.04 µM, the CC50 [19, 33] was 6.61 µM and the TGI ([19]; read-out: Log TGI (converted)) was 3.72 µM. It also gave a GI50 [20] of 2.04 µM, a CC50 [20, 33] of 7.41 µM and a TGI ([20]; read-out: Log TGI (converted)) of 3.89 µM. The GI50 [21] was 1.82 µM, the CC50 [21, 33] was 5.75 µM and the TGI ([21]; read-out: Log TGI (converted)) was 3.24 µM. It also gave a GI50 [22] of 1.86 µM, an LC50 [22] of 6.46 µM and a TGI ([22]; read-out: Log TGI (converted)) of 3.47 µM. It also gave an LC50 [23] of 6.31 µM, a GI50 ([23]; Homo sapiens, HCT-15, 48 h) of 1.91 µM and an LC50 ([23]; Homo sapiens, HCT-15, 48 h) of 5.89 µM. For the same compound, the GI50 [24] was 1.86 µM, the LC50 [24] was 6.76 µM and the TGI ([24]; read-out: Log TGI (converted)) was 3.55 µM. The GI50 ([25]; Homo sapiens, KM12, 48 h) was 1.86 µM, the CC50 ([25]; Homo sapiens, KM12, 48 h) was 6.31 µM and the CC50 [25] was 5.62 µM. It also gave a GI50 [26] of 2.04 µM, an LC50 (concentration killing 50% of cells) [26] of over 100 µM and a GI50 [27] of 1.78 µM. For the same compound, the LC50 [27] was 6.46 µM, the TGI ([27]; read-out: Log TGI (converted)) was 3.39 µM and the GI50 [28] was 1.7 µM. It also gave a CC50 [28, 33] of 5.89 µM, a TGI ([28]; read-out: Log TGI (converted)) of 3.16 µM and a GI50 [29] of 1.82 µM. The LC50 [29] was 6.31 µM, the TGI ([29]; read-out: Log TGI (converted)) was 3.39 µM and the GI50 [30] was 2.4 µM. For the same compound, the CC50 [30, 33] was over 100 µM, the TGI ([30]; read-out: Log TGI (converted)) was 5.13 µM and the GI50 [31] was 2 µM. For the same compound, the TGI ([31]; read-out: Log TGI (converted)) was 4.37 µM, the GI50 [32] was 1.91 µM and the CC50 [32, 33] was 7.08 µM. For the same compound, the TGI ([32]; read-out: Log TGI (converted)) was 3.63 µM.
